The source made the active and inactive calls. The rule behind the calls is not given here.
Key:
[1] = target: T1, Integrin alpha-L/beta-2 (LFA-1) (Homo sapiens, UniProt P05107+P20701); experiment: Antagonist activity at alphaLbeta2 in human Jurkat E6.1 cells assessed as reduction in cell adhesion to ICAM1 pre-incubated for 30 mins before ICAM1 and further incubated for 30 mins by […]; assay type: cell-based
Outline: (§1)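 Jurkat E6.1 cells labelled with CellTracker green CMFDA (12.5 µM, 30 min, 37 °C), washed, then pre-incubated 30 min at 37 °C with compound or methanol. Plated at 500,000/well on VCAM-1 (α4β1) or ICAM-1 (αLβ2) coated wells (5 µg/mL) for 30 min at 37 °C. Cells lysed in 0.5% Triton X-100; fluorescence read Ex485/Em535. Quadruplicate, at least three repeats.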

SK-MEL-24 = experiment: Toxicity in human SK-MEL-24 cells assessed as induction of cell necrosis and/or apoptosis incubated for 3 hrs by annexin V-PE and 7-AAD staining based by flow cytometry; settings: sk-mel-24, 3 h
Outline: (§2)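 After 3 h incubation, cells resuspended in complete medium and stained with annexin V-PE/7-AAD reagent for 20 min at room temperature in the dark. Flow cytometry sorted cells into viable, early apoptotic and late apoptotic/necrotic populations.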

Integrin alpha-4/beta-1 [2] = target: T2, Integrin alpha-4/beta-1 (Homo sapiens, UniProt P05556+P13612); experiment: Antagonist activity at alpha4beta1 in human Jurkat E6.1 cells assessed as reduction in VCAM-1 induced ERK1/2 phosphorylation at 1 to 100 pM by Western blot analysis; assay type: cell-based; settings: filed as antagonist, dose 1-100 pM
MCF7 = experiment: Toxicity in human MCF7 cells assessed as induction of cell necrosis and/or apoptosis incubated for 3 hrs by annexin V-PE and 7-AAD staining based by flow cytometry; settings: mcf7, 3 h; outline: as §2
Integrin alpha-V/beta-6 [3] = target: T3, Integrin alpha-V/beta-6 (Homo sapiens, UniProt P06756+P18564); experiment: Antagonist activity at alphaVbeta6 in human HT-29 cells assessed as reduction in cell adhesion to fibronectin pre-incubated for 30 mins before fibronectin and further incubated for 1 hr by nitrophenyl-N-acetyl-beta-D-glucosaminide substrate based chromogenic assay
Outline: (§3)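 Compound or methanol vehicle pre-incubated with cells for 30 min at room temperature. Cells then plated on wells coated overnight at 4 °C with fibronectin 10 µg/mL (SK-MEL-24, K562, HT-29) or fibrinogen 10 µg/mL (MCF7, HEL). Seeding was 50,000 cells/well, or 100000 for HEL. Adhesion ran 1 h at room temperature. Wells washed with 1% BSA/PBS. Quadruplicate, at least three repeats.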

Integrin alpha-5/beta-1 [4] = target: T4, Integrin alpha-5/beta-1 (Homo sapiens, UniProt P05556+P08648); experiment: Inhibition of fibronectin binding to alpha5beta1 isolated from human K562 cells incubated for 1 hr by […] competitive solid-phase binding assay; assay type: tissue-based
Outline: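 Plates coated overnight at 4 °C in carbonate buffer pH 9.6 with fibronectin 0.5 µg/mL (αvβ3, αvβ6, α5β1), fibrinogen 10 µg/mL (αIIbβ3, αvβ5) or ICAM-1 (αLβ2). Blocked 1 h in buffer containing Ca/Mg/Mn 1 mM each and 1% BSA. Purified integrin (3–10 µg/mL) incubated with compound (10⁻⁴–10⁻¹⁰ M) 1 h at room temperature. Bound integrin detected with primary antibody then AlexaFluor488 secondary, Ex485/Em535. Duplicate, at least three repeats.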

HT-29 = experiment: Toxicity in human HT-29 cells assessed as induction of cell necrosis and/or apoptosis incubated for 3 hrs by annexin V-PE and 7-AAD staining based by flow cytometry; settings: ht-29, 3 h; outline: as §2
Integrin alpha-V/beta-3 [5] = target: T5, Integrin alpha-V/beta-3 (Homo sapiens, UniProt P05106+P06756); experiment: Inhibition of fibronectin binding to human recombinant alphaVbeta3 expressed in HEK293 cells incubated for 1 hr by […] competitive solid-phase binding assay; assay type: cell-based
[6] = target: T6, Integrin alpha-IIb/beta-3 (Homo sapiens, UniProt P05106+P08514); experiment: Agonist activity at alpha2bbeta3 in human HEL cells assessed as increase in cell adhesion to fibrinogen pre-incubated for 30 mins before fibrinogen and further incubated for 1 hr by nitrophenyl-N-acetyl-beta-D-glucosaminide substrate based chromogenic assay; outline: as §3
Integrin alpha-V/beta-5 [7] = target: T7, Integrin alpha-V/beta-5 (Homo sapiens, UniProt P06756+P18084); experiment: Inhibition of fibrinogen binding to alphaVbeta5 isolated form human mCf7 cells incubated for 1 hr by […] competitive solid-phase binding assay
HEL = experiment: Toxicity in human HEL cells assessed as induction of cell necrosis and/or apoptosis incubated for 3 hrs by annexin V-PE and 7-AAD staining based by flow cytometry; outline: as §2
Integrin alpha-V/beta-5 [8] = target: T7, Integrin alpha-V/beta-5; experiment: Agonist activity at alphaVbeta5 in human MCF7 cells assessed as increase in cell adhesion to fibrinogen pre-incubated for 30 mins before fibrinogen and further incubated for 1 hr by nitrophenyl-N-acetyl-beta-D-glucosaminide substrate based chromogenic assay
Outline: as §3, with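 “BSA/PBS. Adherent cells read by hexosaminidase substrate, absorbance 405 nm.” for “BSA/PBS.”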

Integrin alpha-V/beta-3 [9] = target: T5, Integrin alpha-V/beta-3; experiment: Antagonist activity at alphaVbeta3 in human SK-MEL-24 cells assessed as reduction in cell adhesion to fibronectin pre-incubated for 30 mins before fibronectin and further incubated for 1 hr by nitrophenyl-N-acetyl-beta-D-glucosaminide substrate based chromogenic assay; outline: as §3
Integrin alpha-4/beta-1 [10] = target: T2, Integrin alpha-4/beta-1; experiment: Antagonist activity at alpha4beta1 in human Jurkat E6.1 cells assessed as reduction in exposure of HUTS-21 epitope measured by mAb binding; assay type: cell-based; settings: filed as antagonist
Outline: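 Jurkat E6.1 cells at 10⁶/mL in 1% BSA/HBSS incubated 30 min at 37 °C with compound. PE-labelled HUTS-21 mAb then added for 45 min at room temperature. Cells washed, 10,000 analysed by flow cytometry. MFI corrected to isotype control set to 0. Four independent experiments in duplicate.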

Integrin alpha-4/beta-1 [11] = target: T2, Integrin alpha-4/beta-1; experiment: Inhibition of fibronectin binding to […] isolated from human Jurkat E6.1 cells incubated for 1 hr by scintillation-proximity assay based competitive solid-phase binding assay; assay type: tissue-based
[12] = target: T6, Integrin alpha-IIb/beta-3; experiment: Antagonist activity at alpha2bbeta3 in human HEL cells assessed as reduction in cell adhesion to fibrinogen pre-incubated for 30 mins before fibrinogen and further incubated for 1 hr by nitrophenyl-N-acetyl-beta-D-glucosaminide substrate based chromogenic assay; outline: as §3
K562 = experiment: Toxicity in human K562 cells assessed as induction of cell necrosis and/or apoptosis incubated for 3 hrs by annexin V-PE and 7-AAD staining based by flow cytometry; settings: k562, 3 h; outline: as §2
Integrin alpha-5/beta-1 [13] = target: T4, Integrin alpha-5/beta-1; experiment: Antagonist activity at alpha5beta1 in human K562 cells assessed as assessed as reduction in ERK1/2 phosphorylation at 1 to 100 nM by Western blot analysis; assay type: cell-based; settings: filed as antagonist, dose 1-100 nM
Integrin alpha-4/beta-1 [14] = target: T2, Integrin alpha-4/beta-1; experiment: Antagonist activity at alpha4beta1 in human Jurkat E6.1 cells assessed as reduction in VCAM-1 induced ERK1/2 phosphorylation at 1 to 100 nM by Western blot analysis; assay type: cell-based; settings: filed as antagonist, dose 1-100 nM
Integrin alpha-V/beta-6 [15] = target: T3, Integrin alpha-V/beta-6; experiment: Inhibition of fibronectin binding to alphaVbeta6 isolated form human HT-29 cells incubated for 1 hr by […] competitive solid-phase binding assay; assay type: tissue-based
Integrin alpha-V/beta-6 [16] = target: T3, Integrin alpha-V/beta-6; experiment: Agonist activity at alphaVbeta6 in human HT-29 cells assessed as increase in cell adhesion to fibronectin pre-incubated for 30 mins before fibronectin and further incubated for 1 hr by nitrophenyl-N-acetyl-beta-D-glucosaminide substrate based chromogenic assay
Outline: as §3, with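 “BSA/PBS. Adherent cells read by hexosaminidase substrate, absorbance 405 nm.” for “BSA/PBS.”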

[17] = target: T1, Integrin alpha-L/beta-2 (LFA-1); experiment: Agonist activity at alphaLbeta2 in human Jurkat E6.1 cells assessed as increase in cell adhesion to ICAM1 pre-incubated for 30 mins before ICAM1 and further incubated for 30 mins by […]; assay type: cell-based; outline: as §1
Integrin alpha-4/beta-1 [18] = target: T2, Integrin alpha-4/beta-1; experiment: Antagonist activity at alpha4beta1 in human Jurkat E6.1 cells assessed as reduction in cell adhesion to VCAM1 pre-incubated for 30 mins before VCAM1 and further incubated for 30 mins by […]; assay type: cell-based
Integrin alpha-5/beta-1 [19] = target: T4, Integrin alpha-5/beta-1; experiment: Antagonist activity at alpha5beta1 in human K562 cells assessed as reduction in cell adhesion to fibronectin pre-incubated for 30 mins before fibronectin and further incubated for 1 hr by nitrophenyl-N-acetyl-beta-D-glucosaminide substrate based chromogenic assay
Outline: as §3, with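 “BSA/PBS. Adherent cells read by hexosaminidase substrate, absorbance 405 nm.” for “BSA/PBS.”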

Integrin alpha-V/beta-5 [20] = target: T7, Integrin alpha-V/beta-5; experiment: Antagonist activity at alphaVbeta5 in human MCF7 cells assessed as reduction in cell adhesion to fibrinogen pre-incubated for 30 mins before fibrinogen and further incubated for 1 hr by nitrophenyl-N-acetyl-beta-D-glucosaminide substrate based chromogenic assay; outline: as §3
[21] = target: T6, Integrin alpha-IIb/beta-3; experiment: Inhibition of fibrinogen binding to alpha2bbeta3 isolated from human HEL cells incubated for 1 hr by […] competitive solid-phase binding assay
Integrin alpha-V/beta-3 [22] = target: T5, Integrin alpha-V/beta-3; experiment: (§4) Agonist activity at alphaVbeta3 in human SK-MEL-24 cells assessed as increase in cell adhesion to fibronectin at 10 ug/ml pre-incubated for 30 mins and further incubated for 1 hr in presence of in presence of integrin antagonist c(-RGDfV) by nitrophenyl-N-acetyl-beta-D-glucosaminide substrate based chromogenic assay; settings: dose 10.0 µg/ml, time 90.0 min
Integrin alpha-V/beta-3 [23] = target: T5, Integrin alpha-V/beta-3; experiment: Agonist activity at alphaVbeta3 in human SK-MEL-24 cells assessed as increase in cell adhesion to fibronectin at 2 to 10 ug/ml pre-incubated for 30 mins and further incubated for 1 hr by nitrophenyl-N-acetyl-beta-D-glucosaminide substrate based chromogenic assay; settings: filed as agonist, dose 2-10 µg/ml, time 90.0 min
Integrin alpha-V/beta-3 [24] = target: T5, Integrin alpha-V/beta-3; experiment: as §4, with “of neutralizing antibody against the alphaV” for “of in presence of”, “integrin subunit” for “integrin antagonist c(-RGDfV)”; settings: dose 10.0 µg/ml, time 90.0 min
Integrin alpha-V/beta-3 [25] = target: T5, Integrin alpha-V/beta-3; experiment: Agonist activity at human alphaVbeta3 expressed in HEK293 cells assessed as increase in ERK1/2 phosphorylation by Western blot analysis; assay type: cell-based; settings: filed as agonist
Integrin alpha-4/beta-1 [26] = target: T2, Integrin alpha-4/beta-1; experiment: Agonist activity at alpha4beta1 in human Jurkat E6.1 cells assessed as increase in cell adhesion to VCAM1 pre-incubated for 30 mins before VCAM1 and further incubated for 30 mins by […]; assay type: cell-based; outline: as §1

Structure (SMILES)	IC50 [1] [µM]	Activity (SK-MEL-24)	Activity (MCF7)	IC50 (Integrin alpha-V/beta-6 [3]) [µM]	IC50 (Integrin alpha-5/beta-1 [4]) [nM]	Activity (HT-29)	IC50 (Integrin alpha-V/beta-3 [5]) [nM]	EC50 [6] [µM]	IC50 (Integrin alpha-V/beta-5 [7]) [nM]	Activity (HEL)	EC50 (Integrin alpha-V/beta-5 [8]) [nM]	IC50 (Integrin alpha-4/beta-1 [11]) [nM]	IC50 [12] [µM]	Activity (K562)	IC50 (Integrin alpha-V/beta-6 [15]) [nM]	EC50 (Integrin alpha-V/beta-6 [16]) [µM]	EC50 [17] [µM]	IC50 (Integrin alpha-4/beta-1 [18]) [nM]	also measured
Cc1ccccc1NC(=O)N1C(=O)C[C@H]1C(=O)O	> 5	Non-Toxic	Non-Toxic	> 5	114	Non-Toxic	285	> 5	> 1000	Non-Toxic	> 5000	1.1	> 5	Non-Toxic	> 1000	> 5	> 5	1.39	Activity (Integrin alpha-4/beta-1 [2]): Dose-dependent effect; IC50 (Integrin alpha-V/beta-3 [9]): 352 nM; Activity (Integrin alpha-4/beta-1 [10]): Dose-dependent effect; Activity (Integrin alpha-5/beta-1 [13]): Dose-dependent effect; Activity (Integrin alpha-4/beta-1 [14]): Active; IC50 (Integrin alpha-5/beta-1 [19]): 158 nM; IC50 (Integrin alpha-V/beta-5 [20]): > 5 µM
NCc1ccc(NC(=O)N2C(=O)CC2CC(=O)NCC(=O)O)cc1.O=C(O)C(F)(F)F (centres undefined)	> 5	Non-Toxic	Non-Toxic	> 5	> 1000	Non-Toxic	1.2	> 5	104	Non-Toxic	505	> 1000	> 5	Non-Toxic	> 1000	> 5	> 5	> 5000	IC50 [21]: > 1000 nM; Activity (Integrin alpha-V/beta-3 [22]): inactive; Activity (Integrin alpha-V/beta-3 [23]): Dose-dependent effect; Activity (Integrin alpha-V/beta-3 [24]): inactive; Activity (Integrin alpha-V/beta-3 [25]): Dose-dependent effect; EC50 (Integrin alpha-4/beta-1 [26]): > 5 µM
